# Experimental data published in paper PMC9989852 (Food and chemical toxicology : an international journal …, 2022).
# Where “and” joins values, the source holds several entries; their conditions need not be identical. Identical values can stand only once.
# Experiments:
# B6C3F1 mice = assay: Serum chemistries after 28-day dermal exposure; format: in vivo; settings: 28 days
# In short: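 Female B6C3F1 mice received daily dorsal ear application (25 μl/ear, acetone vehicle). About 24 h after the last dose, blood was taken by cardiac puncture. Serum was separated by centrifugation and stored at −20 °C. ALKP, BUN, glucose and cholesterol were read on a Catalyst DX analyzer. Data are mean ± SE of 4–5 mice, ANOVA with Dunnett's; ALKP was also tested by linear regression (p < 0.05).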
# [1] = PFAS concentration in pooled urine; format: in vivo, B6C3F1 mice; settings: 5%, dermal, 28 days; 5 pooled samples
# In short: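 Urine was caught in a weigh boat as it was excreted during CO2 euthanasia, about 24 h after the final daily ear dose (25 μl/ear, acetone vehicle; female B6C3F1 mice). The 5 mice per group were pooled, with variable volume. Samples underwent solid-phase extraction and LC/MS/MS, as linear isomer for short-chain analytes and linear plus branched for the comparator. Each group gave a single value without statistics.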
# ear pinna [2] = assay: Ear; format: in vivo, B6C3F1 mice; settings: dermal, 28 days, mice affected of 5
# In short: (§1)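 Female B6C3F1 mice (5/group) received 25 μl/ear on the dorsal ear surfaces daily, with acetone as vehicle. Tissues were formalin-fixed about 24 h after the last dose: liver remainder, half spleen, right kidney and half ear pinna. Sections were paraffin-embedded, cut at 5 μm and stained with H&E. A veterinary pathologist read them per STP guideline and graded 1 (minimal) to 5 (severe) by extent.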
# liver (caudate) = assay: Liver gene expression; format: in vivo, B6C3F1 mice; settings: dermal, 28 days
# In short: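 Dosing was daily topical to both dorsal ears (25 μl/ear, acetone vehicle) in female B6C3F1 mice. Liver caudate lobe or half ear pinna was stored in RNAlater and homogenized in RLT buffer. RNA was isolated on RNeasy columns with DNase, and 1–2 μg was reverse-transcribed. TaqMan real-time PCR was read as 2−ΔΔCT vs vehicle, normalized to β-actin. Statistics: ANOVA/Dunnett's, or Kruskal-Wallis/Dunn's for unequal variance.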
# liver = assay: Liver histopathology after 28-day dermal exposure; format: in vivo, B6C3F1 mice; settings: 28 days, mice affected of 5
# In short: as §1
# ear pinna [3] = assay: Skin; format: in vivo, B6C3F1 mice; settings: dermal, 28 days
# In short: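 Female B6C3F1 mice (5/group) received 25 μl/ear daily to the dorsal ears in acetone. About 24 h after the last dose, tissues went into RPMI: both auricular dLNs, half spleen and one ear pinna. Single-cell suspensions were acquired on an LSR II, with populations gated per supplemental strategy and FMO gating controls. Results are mean ± SE, n=5, by one-way ANOVA.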
compound,measurement,setting,value
"O=C(O)C(F)(F)C(F)(F)C(F)(F)C(F)(F)C(F)(F)C(F)(F)F [PFHpA, Perfluoroheptanoic acid]",serum ALKP,"B6C3F1 mice; 1.25–5%, linear regression p < 0.05, not significant via ANOVA",significant linear regression increase
same,"serum glucose, increase compared to vehicle control",B6C3F1 mice; 5%,30%
same,"serum urea nitrogen (BUN), decrease",B6C3F1 mice; 5%,30%
same,serum alanine aminotransferase (ALT),"B6C3F1 mice; any concentration, data not shown",No change
same,urine PFAS concentration,[1],1200 µg/mL
same,"Ear: Degeneration/regeneration, cartilage, focal, Mild (incidence)",ear pinna [2]; 1.25%,0
same,"Ear: Fibrosis, dermis, focal, Minimal (incidence)",ear pinna [2]; 1.25%,0
same,"Ear: Hyperkeratosis, epidermis, focal, Mild (incidence)",ear pinna [2]; 1.25%,0
same,"Ear: Hyperkeratosis, epidermis, focal, Minimal (incidence)",ear pinna [2]; 1.25%,0
same,"Ear: Hyperplasia, epidermis, focal, Mild (incidence)",ear pinna [2]; 1.25%,0
same,"Ear: Hyperplasia, epidermis, focal, Minimal (incidence)",ear pinna [2]; 1.25%,0
same,"Ear: Inflammation, mixed cell, dermis, Minimal (incidence)",ear pinna [2]; 1.25%,0
same,"Ear: Inflammation, mononuclear cell, dermis, Minimal (incidence)",ear pinna [2]; 1.25%,0
same,"Ear: Necrosis, epidermis, multifocal, Minimal (incidence)",ear pinna [2]; 1.25%,0
same,"Ear: Degeneration/regeneration, cartilage, focal, Mild (incidence)",ear pinna [2]; 2.5%,0
same,"Ear: Fibrosis, dermis, focal, Minimal (incidence)",ear pinna [2]; 2.5%,0
same,"Ear: Hyperkeratosis, epidermis, focal, Mild (incidence)",ear pinna [2]; 2.5%,0
same,"Ear: Hyperkeratosis, epidermis, focal, Minimal (incidence)",ear pinna [2]; 2.5%,0
same,"Ear: Hyperplasia, epidermis, focal, Mild (incidence)",ear pinna [2]; 2.5%,0
same,"Ear: Hyperplasia, epidermis, focal, Minimal (incidence)",ear pinna [2]; 2.5%,2/5 and 2
same,"Ear: Inflammation, mixed cell, dermis, Minimal (incidence)",ear pinna [2]; 2.5%,0
same,"Ear: Inflammation, mononuclear cell, dermis, Minimal (incidence)",ear pinna [2]; 2.5%,0
same,"Ear: Necrosis, epidermis, multifocal, Minimal (incidence)",ear pinna [2]; 2.5%,0
same,"Ear: Fibrosis, dermis, focal, Minimal (incidence)",ear pinna [2]; 5%,0
same,"Ear: Hyperkeratosis, epidermis, focal, Mild (incidence)",ear pinna [2]; 5%,0
same,"Ear: Hyperkeratosis, epidermis, focal, Minimal (incidence)",ear pinna [2]; 5%,4/5 and 4
same,"Ear: Hyperplasia, epidermis, focal, Mild (incidence)",ear pinna [2]; 5%,1/4 and 1
same,"Ear: Hyperplasia, epidermis, focal, Minimal (incidence)",ear pinna [2]; 5%,4/5 and 4
same,"Ear: Inflammation, mixed cell, dermis, Minimal (incidence)",ear pinna [2]; 5%,1
same,"Ear: Inflammation, mononuclear cell, dermis, Minimal (incidence)",ear pinna [2]; 5%,1
same,"Ear: Necrosis, epidermis, multifocal, Minimal (incidence)",ear pinna [2]; 5%,0
same,liver Pparγ expression,liver (caudate); 1.25%,increasing
same,liver Pparδ expression,liver (caudate); 1.25%,decreasing
same,"liver Cd36 gene expression, increase",liver (caudate); 2.5%,4 fold
same,"liver Lpl gene expression, increase",liver (caudate); 2.5%,2.2 fold
same,liver Pparδ expression,liver (caudate); 2.5%,decreasing
same,liver Acox1 gene expression,liver (caudate); 5%,increase
same,"liver Cd36 gene expression, increase",liver (caudate); 5%,4.8 fold
same,"liver Lpl gene expression, increase",liver (caudate); 5%,2.3 fold
same,liver Pltp gene expression,liver (caudate); 5%,increase
same,liver Pparδ expression,liver (caudate); 5%,decreasing
same,"Liver: Hypertrophy, centrilobular, hepatocyte, Mild (incidence)",liver; 1.25%,0
same,"Liver: Hypertrophy, centrilobular, hepatocyte, Minimal (incidence)",liver; 1.25%,3/5 and 3
same,"Liver: Hypertrophy, centrilobular, hepatocyte, Mild (incidence)",liver; 2.5%,0
same,"Liver: Hypertrophy, centrilobular, hepatocyte, Minimal (incidence)",liver; 2.5%,5/5 and 5
same,"Liver: Hypertrophy, centrilobular, hepatocyte, Mild (incidence)",liver; 5%,3/5 and 3
same,"Liver: Hypertrophy, centrilobular, hepatocyte, Minimal (incidence)",liver; 5%,2/5 and 2
same,Ear CD4^+ cell number,ear pinna [3]; 1.25%,1.49 ± 0.38 × 10^3
same,Ear CD4^+ frequency,ear pinna [3]; 1.25%,1.78 ± 0.19%
same,Ear CD8^+ cell number,ear pinna [3]; 1.25%,0.79 ± 0.14 × 10^2
same,Ear CD8^+ frequency,ear pinna [3]; 1.25%,0.11 ± 0.03%
same,Ear CD45^+ cell number,ear pinna [3]; 1.25%,8.01 ± 1.58 × 10^4
same,Ear CD45^+ frequency,ear pinna [3]; 1.25%,8.04 ± 1.11%
same,Ear CD lib- F4/80+ DCs cell number,ear pinna [3]; 1.25%,5.44 ± 0.94 × 10^2
same,Ear CDllb + F4/80+ DCs cell number,ear pinna [3]; 1.25%,4.52 ± 0.98 × 10^2
same,Ear CDllb- F4/80+ DCs frequency,ear pinna [3]; 1.25%,0.70 ± 0.05%
same,Ear CDllb- F4/80-DCs cell number,ear pinna [3]; 1.25%,1.12 ± 0.29 × 10^3
same,Ear CDllb- F4/80-DCs frequency,ear pinna [3]; 1.25%,1.34 ± 0.16 %
same,Ear Dendritic Cells cell number,ear pinna [3]; 1.25%,2.18 ± 0.47 × 10^3
same,Ear Dendritic Cells frequency,ear pinna [3]; 1.25%,2.69 ± 0.15%
same,Ear Eosinophils cell number,ear pinna [3]; 1.25%,1.41 ± 0.42 × 10^3
same,Ear Eosinophils frequency,ear pinna [3]; 1.25%,1.60 ± 0.26%
same,Ear NK cell number,ear pinna [3]; 1.25%,3.89 ± 0.91 × 10^2
same,Ear NK frequency,ear pinna [3]; 1.25%,0.48 ± 0.04%
same,Ear Neutrophils cell number,ear pinna [3]; 1.25%,1.59 ± 0.24 × 10^2
same,Ear Neutrophils frequency,ear pinna [3]; 1.25%,0.21 ± 0.02%
same,Ear Total Cellularity,ear pinna [3]; 1.25%,0.96 ± 0.08 × 10^6
same,Ear CD8^+ cell number,ear pinna [3]; 2.5%,1.77 ± 0.27 × 10^2
same,Ear CD8^+ frequency,ear pinna [3]; 2.5%,0.16 ± 0.01%
same,Ear CD lib- F4/80+ DCs cell number,ear pinna [3]; 2.5%,7.95 ± 0.98 × 10^2
same,Ear CDllb + F4/80+ DCs cell number,ear pinna [3]; 2.5%,13.00 ± 2.97 × 10^2
same,Ear CDllb + F4/80+ DCs frequency,ear pinna [3]; 2.5%,1.13 ± 0.12 %
same,Ear CDllb- F4/80+ DCs frequency,ear pinna [3]; 2.5%,0.75 ± 0.08 %
same,Ear CDllb- F4/80-DCs cell number,ear pinna [3]; 2.5%,2.42 ± 0.45 × 10^3
same,Ear Dendritic Cells frequency,ear pinna [3]; 2.5%,4.21 ± 0.26 %
same,Ear Eosinophils cell number,ear pinna [3]; 2.5%,5.54 ± 1.71 × 10^3
same,Ear Eosinophils frequency,ear pinna [3]; 2.5%,4.57 ± 0.96 %
same,Ear NK cell number,ear pinna [3]; 2.5%,7.43 ± 1.69 × 10^2
same,Ear NK frequency,ear pinna [3]; 2.5%,0.66 ± 0.08%
same,Ear Neutrophils cell number,ear pinna [3]; 2.5%,2.48 ± 0.43 × 10^2
same,Ear CD4^+ cell number,ear pinna [3]; 5%,6.06 ± 0.33 × 10^3
same,Ear CD4^+ frequency,ear pinna [3]; 5%,4.18 ± 0.24 %
same,Ear CD8^+ cell number,ear pinna [3]; 5%,2.81 ± 0.39 × 10^2
same,Ear CD8^+ frequency,ear pinna [3]; 5%,0.20 ± 0.03 %
same,Ear CD45^+ cell number,ear pinna [3]; 5%,14.60 ± 0.67 × 10^4
same,Ear CD45^+ frequency,ear pinna [3]; 5%,12.38 ± 0.81%
same,Ear CD lib- F4/80+ DCs cell number,ear pinna [3]; 5%,14.50 ± 0.97 × 10^2
same,Ear CDllb + F4/80+ DCs cell number,ear pinna [3]; 5%,18.90 ± 1.84 × 10^2
same,Ear CDllb + F4/80+ DCs frequency,ear pinna [3]; 5%,1.31 ± 0.14 %
same,Ear CDllb- F4/80+ DCs frequency,ear pinna [3]; 5%,1.00 ± 0.07 %
same,Ear CDllb- F4/80-DCs cell number,ear pinna [3]; 5%,3.38 ± 0.19 × 10^3
same,Ear CDllb- F4/80-DCs frequency,ear pinna [3]; 5%,2.32 ± 0.03%
same,Ear Dendritic Cells cell number,ear pinna [3]; 5%,7.25 ± 0.31 × 10^3
same,Ear Dendritic Cells frequency,ear pinna [3]; 5%,4.99 ± 0.15 %
same,Ear Eosinophils cell number,ear pinna [3]; 5%,6.45 ± 1.12 × 10^3
same,Ear Eosinophils frequency,ear pinna [3]; 5%,4.36 ± 0.63 %
same,Ear NK cell number,ear pinna [3]; 5%,7.96 ± 0.70 × 10^2
same,Ear NK frequency,ear pinna [3]; 5%,0.56 ± 0.07%
same,Ear Neutrophils cell number,ear pinna [3]; 5%,7.10 ± 1.15 × 10^2
same,Ear Neutrophils frequency,ear pinna [3]; 5%,0.49 ± 0.07 %
same,Ear Total Cellularity,ear pinna [3]; 5%,1.19 ± 0.08 × 10^6
